Source: PubChem
PHOSPHO1 block: inhibitors of human PHOSPHO1 phosphatase; inhibition, % at 13.3 µM; recombinant PHOSPHO1, absorbance phosphatase assay; actives 1.1% (n = 290,000); in the data active = inhibition above about 60%
Target sequence (Q8TCT1 whole entry, looked up): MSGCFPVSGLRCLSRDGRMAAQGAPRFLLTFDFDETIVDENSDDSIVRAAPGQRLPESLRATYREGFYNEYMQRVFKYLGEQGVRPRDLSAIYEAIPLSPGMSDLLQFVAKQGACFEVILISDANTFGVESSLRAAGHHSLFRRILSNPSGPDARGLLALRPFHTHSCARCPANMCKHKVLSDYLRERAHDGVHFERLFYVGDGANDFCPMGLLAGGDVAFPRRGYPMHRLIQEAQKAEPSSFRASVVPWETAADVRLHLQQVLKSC
HSF1 activator: increases HSF-1 driven luciferase reporter signal | actives 1.7% (n = 300,000) | NIH3T3-HGL HSF-1 luciferase reporter, MG132, 8 h; 100% = twice DMSO control signal | activation, % at 9 µM;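 active = mean replicate activation of at least 50% with a set share of replicates each reaching 50%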
AI-2 QS modul: modulators of Vibrio harveyi AI-2 quorum sensing system. AID 2094. Vibrio harveyi JMH597 AI-2 luminescence/OD600 ratio, 9 h; stronger effect = lower value; strain lacks LuxN and CqsS sensors; 0 = neutral-control median. activity change, % at 7.5 µM. actives 0.4% (n = 300,000); in the data active = activity change below about -75%, passing the limit was not always enough;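 note: luminescence divided by OD600 gain over 9 h not by final OD600 alone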
ALR inh: inhibitors of human sulfhydryl oxidase ALR | AID 485317 | inhibition, % (no concentration beside the values) | actives 3.8% (n = 290,000) | purified ALR, DTT oxidation, H2O2 HRP-luminol luminescence;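 active = mean replicate inhibition above about 79%, with every replicate also reaching it, limit read from the data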
Target sequence (P55789 whole entry, looked up): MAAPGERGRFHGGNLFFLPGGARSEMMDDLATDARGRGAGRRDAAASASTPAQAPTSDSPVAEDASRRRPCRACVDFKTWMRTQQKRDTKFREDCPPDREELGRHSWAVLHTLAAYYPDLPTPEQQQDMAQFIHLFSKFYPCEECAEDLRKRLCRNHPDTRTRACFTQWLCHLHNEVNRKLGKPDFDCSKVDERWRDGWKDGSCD
HCV core dimer: blocks dimerization of HCV core protein. inhibition, % at 5 µM. actives 0.33% (n = 300,000). TR-FRET GST/Flag-core106 dimerization, 1536-well. AID 1899;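 active = inhibition above the mean of all tested compounds plus 3 SD, set per screening campaign, cut at about 45% in these data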
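Test system: GST/Flag-tagged HCV core106 proteins; Medium: KF-containing HEPES buffer, pH 7.45, DTT, CHAPS, BSA; Times: compound-protein-antibody incubation 4 h at 22.5 °C; Detection: TR-FRET 671 and 617 nm emission; Benchmarks: wells lacking GST-core106 and wells with excess unlabelled core106.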
HSF1 inh: HSF1 inhibition; actives 0.77% (n = 300,000); NIH3T3-HGL HSE-luciferase, MG132-induced, luminescence 8 h; stronger effect = lower value; activity change, negative = inhibition, % at 7.5 µM (by protocol);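 active = more than half of replicate wells show activity change below -50%, luminescence cut by over half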;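 note: luciferase reports HSF-1 transcriptional activity via heat shock element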
Each line names hits and unclear results; the compound was inactive in the other large screens. A selection: hits, their analogues and other compounds. The true share with any hit is near 6.8%.

Cc1cnc(NC(=O)Nc2ccc(Cl)cc2)s1	HSF1 activator 274 (no result: ALR inh)
O=C(CNC(=O)c1ccccc1F)OCc1csc(-c2ccccc2)n1	ALR inh 99
CC(C)(OC(=O)c1ccc(C#N)cc1)c1cc2ccccc2c(=O)o1	none (no result: PHOSPHO1 block, HSF1 activator, AI-2 QS modul, HCV core dimer, HSF1 inh)
Cc1ccc(-c2nc3c(c(=O)[nH]c(=O)n3CC(C)C)n2CC(C)C)cc1[N+](=O)[O-]	none (no result: ALR inh)
CCn1c(COC(=O)CNC(=O)c2cc(OC)c(OC)c(OC)c2)nc2cc(S(=O)(=O)N(C)C)ccc21	none (no result: PHOSPHO1 block, ALR inh)
O=C(C1CCN(S(=O)(=O)c2cccs2)CC1)N1CCN(c2ccccc2)CC1	ALR inh 84.2
CCOC(=O)c1sc2cc([N+](=O)[O-])cc(SCC(=O)OC)c2c1N	PHOSPHO1 block 99.2
c1ccc(CSc2nnc(-c3ccccc3)c(-c3ccccc3)n2)cc1	none (no result: PHOSPHO1 block)
CCn1c(SCC(=O)N(Cc2ccccc2)C2CCS(=O)(=O)C2)nc2ccccc2c1=O (configuration not stated)	PHOSPHO1 block 63 (no result: ALR inh)
CCn1c(SCC(=O)c2cc(C)n(-c3ccc(C(=O)OC)cc3)c2C)nnc1-c1cccnc1	none (no result: ALR inh)
CS(=O)c1nc(-c2ccc(Br)cc2)cc(-c2ccccc2)c1C#N (configuration not stated)	HSF1 activator 56.4
CN1CC=C2C(C#N)=C(N)C(C#N)(C#N)C(c3cccc(Cl)c3Cl)C2C1 (configuration not stated)	HSF1 activator 113
Cc1ccc(C)c(-n2c(CNC(=O)c3ccco3)nnc2SCC(=O)N2CCc3ccccc32)c1	HSF1 activator 58
CN1CCN(S(=O)(=O)c2ccc(Oc3ccc(F)cc3Br)nc2)CC1	none (no result: ALR inh)
CSCCC(NC(=O)COc1cccc2ccccc12)C(=O)O (configuration not stated)	none
Cc1cccc(NC(=O)CSc2nnc(CNC(=O)c3ccco3)o2)c1	none
O=c1c2ccccc2c(C=Nc2ccc(O)cc2)c(O)n1Cc1ccccc1	HSF1 activator 79.1
CCOc1cccc2cc(C(=O)NCc3ccc(Cl)cc3)c(=N)oc12	none
O=C(NC1CCN(C(=S)NCc2ccco2)CC1)NC12CC3CC(CC(C3)C1)C2	PHOSPHO1 block 88.9
COc1ccc(Cl)cc1NC(=O)CN(C)C(=O)CCNC(=O)c1ccccc1OC	none (no result: PHOSPHO1 block, HSF1 activator, AI-2 QS modul, HCV core dimer, HSF1 inh)
O=C(Nc1nc2ccccc2[nH]1)c1cccc(F)c1	none
CCC(=O)N1CCc2cc(Br)cc(S(=O)(=O)N3CCCCC3CC)c21 (configuration not stated)	none
Cc1ccc(-c2cc(-c3n[nH]c(=S)o3)c3ccccc3n2)cc1	ALR inh 98
CC1CCc2c(sc(NC(=O)c3ccc(Cn4cc([N+](=O)[O-])cn4)o3)c2C#N)C1 (configuration not stated)	HCV core dimer 85
CCOC(=O)N1CCN(C(=O)COC(=O)CSc2ccc([N+](=O)[O-])cc2)CC1	none (no result: PHOSPHO1 block)
CC(C)n1c(NCc2ccc(N(C)C)cc2)nc2ccccc21	ALR inh 93
CCOC(=O)N1CCN(C(=O)COC(=O)c2ccc(S(=O)(=O)N(CC)CC)cc2)CC1	none (no result: PHOSPHO1 block)
O=C(NC(=S)N1CCN(c2ccc(F)cc2)CC1)c1cccs1	HSF1 activator 103.5, ALR inh 94.5
Cc1cc(=O)oc2cc(OCC(=O)N3c4ccccc4CC3C)ccc12 (configuration not stated)	none
Cc1ccc(NC(=O)c2cccc(NC(=O)/C=C/c3ccco3)c2)cc1C	HSF1 activator 72.5
CCN(CC)c1ccc(/C=N/NC(=O)CNC(=O)c2ccc3c(c2)OCCO3)cc1	ALR inh 87
COc1ccc2cnnc(SCC(=O)Nc3ccc(C(=O)O)cc3)c2c1OC	ALR inh 98.8
Cc1c(Cl)cccc1NC(=O)CSc1sc2c(O)cc(=O)[nH]c2c1C#N	ALR inh inconclusive
COc1ccc(-c2nc3cnccn3c2Nc2ccc3c(c2)OCO3)cc1	ALR inh 87.0
CCOCCCNC(=O)C(c1ccc(C)cc1)N(Cc1cccs1)C(=O)c1ccccc1O (configuration not stated)	none
CCC(C)c1ccc(NC(=O)c2cccnc2)cc1 (configuration not stated)	none
Cc1ccc(S(=O)(=O)CC(=O)c2ccccc2)cc1	AI-2 QS modul -79
Cc1n[nH]c(C)c1CCOc1ccc(C(C)C)cc1	HSF1 activator 100
O=C(O)/C=C/C(=O)Nc1cccc(C(F)(F)F)c1	none
COc1c(Cl)cc(C(=O)O)cc1Cl	none (no result: PHOSPHO1 block)
CCCCCCCCCCCCN1[C@@H](CC(=O)O)c2cc(C(F)(F)F)ccc2S1(=O)=O	ALR inh 98 (no result: PHOSPHO1 block)
C/C(CC(=O)Nc1ccc(Cl)c(Cl)c1)=N\NC(=O)C(=O)N1CCCCC1	HSF1 activator 54
O=C(N/N=C/c1c(Cl)[nH]c2ccccc12)c1ccc2c(c1)OCCO2	none
CCc1nn2c(=O)cc(COc3ccc(NC(=O)c4ccco4)cc3)nc2s1	none
CCc1cccc(CC)c1NC(=O)/C(C#N)=C/c1ccccc1C(F)(F)F	HSF1 activator 83
Cc1cccc(-n2c(-c3ccoc3C)n[nH]c2=S)c1	ALR inh 91
COc1ccc(-c2nc(SC(CC(=O)NCc3ccccc3)c3ccc(OC)c(OC)c3)n[nH]2)cc1 (configuration not stated)	ALR inh 95
COc1cc2c(cc1OC)C(C(=O)Nc1ccc3c(c1)OCCO3)C(c1cccnc1)N(C)C2=O (configuration not stated)	none (no result: ALR inh)
CCC(C)NC(=O)C1c2ccccc2C(=O)N1Cc1ccc(F)cc1 (configuration not stated)	none
O=C(NCc1cccnc1)C1CCC(CNS(=O)(=O)c2cccc3nsnc23)CC1 (configuration not stated)	none
Cc1ccc(C)c(S(=O)(=O)Nc2ccc(O)cc2)c1	none
C/C(CC(=O)Nc1ccc(N(C)C)cc1)=N\NC(=O)c1ccncc1	none
O=C(CC(=O)c1ccccc1[N+](=O)[O-])c1ccccc1	HSF1 inh -70 (no result: PHOSPHO1 block)
CC1Cc2ccccc2N1Cc1nc2scc(-c3cccs3)c2c(=O)[nH]1 (configuration not stated)	PHOSPHO1 block 88, HCV core dimer 55
S=c1[nH]nc(-c2ccco2)n1/N=C/C=C/c1ccccc1	PHOSPHO1 block 63, ALR inh 98
O=C(Cn1cc(C(=S)N2CCOCC2)c2ccccc21)N1CCOCC1	none
Cc1nn(C)c(C(=O)NNC(=O)Nc2cccc(C(F)(F)F)c2)c1Cl	none
COc1ccc(OCC(=O)Nc2cc(-c3nn(C)c(=O)c4ccccc34)ccc2N2CCOCC2)cc1	none
Cc1ccc(NC(=O)CCCn2c(=S)[nH]c3ccsc3c2=O)cc1C	ALR inh 84
Cn1cccc1/C=C1\SC(=Nc2ccccc2)NC1=O	none
O=C(NC(=S)N1CCCCC1)C12CC3CC(CC(C3)C1)C2	PHOSPHO1 block 84
COC(=O)/C=C/c1oc2ccccc2c1C	none
